Reference: ChEMBL document CHEMBL1141568, “Malaria-infected mice are cured by oral administration of new artemisinin derivatives” (2008)

Legend:
Assay type in all cases: functional
[1] = system: Plasmodium berghei; assay: Antimalarial survival activity in Plasmodium berghei infected NMRI mice (Mus musculus) at 30 mg/kg peroral dose; conditions: route oral
Method in brief: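 NMRI mice were infected intravenously on day 0 with 2 × 10⁷ P. berghei GFP ANKA parasitized erythrocytes. One oral dose of 30 mg/kg was given 24 h postinfection in 70/30 Tween 80/ethanol diluted 10× with water, at 10 mL/kg; n = 3 per group. Read-out is average survival in days after infection.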

[2] = system: Plasmodium berghei; assay: Reduced parasitemia in Plasmodium berghei infected NMRI mice (Mus musculus); design: concentration or dose not given beside the values
Method in brief: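 P. berghei GFP ANKA infection (2 × 10⁷ parasitized erythrocytes i.v., day 0) in NMRI mice, n = 3 per group. One oral dose of 1 × 30 mg/kg at 24 h postinfection, in Tween 80/ethanol 70/30 diluted 10× with water. Blood parasitemia on day 3 postinfection by flow cytometry, given as % suppression against untreated infected mice.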

[3] = system: Plasmodium berghei; assay: Antimalarial survival activity in Plasmodium berghei infected NMRI mice (Mus musculus) at 30 mg/kg peroral dose (3x daily); conditions: route oral
Method in brief: (§1)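 P. berghei GFP ANKA, 2 × 10⁷ parasitized erythrocytes given intravenously to NMRI mice on day 0. Compound in 70/30 Tween 80/ethanol, diluted 10× with water, given orally at 10 mL/kg at 24, 48 and 72 h postinfection; n = 3 per group. Read-out is average survival in days after infection, with individual survival also given. Cure means no blood parasites by flow cytometry on day 30.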

[4] = system: Plasmodium berghei; assay: Antimalarial activity as survival time in Plasmodium berghei-infected NMRI mice (Mus musculus) at 10 mg/kg peroral dose three times daily; conditions: route oral; method in brief: as §1

Row | Compound | Survival [1] [days] | Activity [2] [%] | Survival [3] | Survival [4] [days]
1 | C[C@H]1[C@@H](CC(C[C@H]2O[C@@H]3O[C@]4(C)CC[C@H]5[C@H](C)CC[C@@H]([C@H]2C)[C@@]35OO4)C(=O)N[C@@H](C)c2ccc(F)cc2)O[C@@H]2O[C@]3(C)CC[C@H]4[C@H](C)CC[C@@H]1[C@@]24OO3 (stereo partly specified) | 12.7 | 98.9 |  | 
2 | C[C@H]1[C@@H](CC2(C[C@H]3O[C@@H]4O[C@]5(C)CC[C@H]6[C@H](C)CC[C@@H]([C@H]3C)[C@@]46OO5)COCO2)O[C@@H]2O[C@]3(C)CC[C@H]4[C@H](C)CC[C@@H]1[C@@]24OO3 (stereo partly specified) |  |  | >=30 day | 11
3 | C[C@H]1[C@@H](CC2(C[C@H]3O[C@@H]4O[C@]5(C)CC[C@H]6[C@H](C)CC[C@@H]([C@H]3C)[C@@]46OO5)COC3(CCN(C(=O)c4ccccc4)CC3)O2)O[C@@H]2O[C@]3(C)CC[C@H]4[C@H](C)CC[C@@H]1[C@@]24OO3 (stereo partly specified) | 10 | 99 |  | 15.7
4 | C[C@H]1[C@@H](CC(O)(COC(=O)c2ccccc2)C[C@H]2O[C@@H]3O[C@]4(C)CC[C@H]5[C@H](C)CC[C@@H]([C@H]2C)[C@@]35OO4)O[C@@H]2O[C@]3(C)CC[C@H]4[C@H](C)CC[C@@H]1[C@@]24OO3 (stereo partly specified) |  |  | 20.7 days | 6
5 | C[C@H]1[C@@H](CC(O)(COCc2ccncc2)C[C@H]2O[C@@H]3O[C@]4(C)CC[C@H]5[C@H](C)CC[C@@H]([C@H]2C)[C@@]35OO4)O[C@@H]2O[C@]3(C)CC[C@H]4[C@H](C)CC[C@@H]1[C@@]24OO3 (stereo partly specified) | 10 | 99.2 | >=30 day | 14.7
6 | C[C@H]1[C@@H](CC2(C[C@H]3O[C@@H]4O[C@]5(C)CC[C@H]6[C@H](C)CC[C@@H]([C@H]3C)[C@@]46OO5)COC3(CCC3)O2)O[C@@H]2O[C@]3(C)CC[C@H]4[C@H](C)CC[C@@H]1[C@@]24OO3 (stereo partly specified) |  |  | >=30 day | 7
7 | COC(=O)c1ccc(CNC(=O)C(C[C@H]2O[C@@H]3O[C@]4(C)CC[C@H]5[C@H](C)CC[C@@H]([C@H]2C)[C@@]35OO4)C[C@H]2O[C@@H]3O[C@]4(C)CC[C@H]5[C@H](C)CC[C@@H]([C@H]2C)[C@@]35OO4)cc1 (stereo partly specified) |  |  |  | 10
8 | C[C@H]1[C@@H](CC(C[C@H]2O[C@@H]3O[C@]4(C)CC[C@H]5[C@H](C)CC[C@@H]([C@H]2C)[C@@]35OO4)c2nnc(-c3ccc(F)cc3)o2)O[C@@H]2O[C@]3(C)CC[C@H]4[C@H](C)CC[C@@H]1[C@@]24OO3 (stereo partly specified) | 10 | 98.8 |  | 
9 | Cc1ccc(COCC(C[C@H]2O[C@@H]3O[C@]4(C)CC[C@H]5[C@H](C)CC[C@@H]([C@H]2C)[C@@]35OO4)C[C@H]2O[C@@H]3O[C@]4(C)CC[C@H]5[C@H](C)CC[C@@H]([C@H]2C)[C@@]35OO4)cc1 (stereo partly specified) |  |  | >=30 day | 8
10 | C[C@H]1[C@@H](CC(C[C@H]2O[C@@H]3O[C@]4(C)CC[C@H]5[C@H](C)CC[C@@H]([C@H]2C)[C@@]35OO4)=NNC(=O)c2ccncc2)O[C@@H]2O[C@]3(C)CC[C@H]4[C@H](C)CC[C@@H]1[C@@]24OO3 | 10 | 99.4 | >=30 day | 17.7
11 | C[C@@H]1CC[C@H]2[C@@H](C)C(OC(=O)CCC(=O)[O-])O[C@@H]3O[C@]4(C)CC[C@@H]1[C@]32OO4.[Na+] (stereo partly specified) | 7.6 | 92 | 7.2 days | 
12 | C[C@H]1[C@@H](CC(C[C@H]2O[C@@H]3O[C@]4(C)CC[C@H]5[C@H](C)CC[C@@H]([C@H]2C)[C@@]35OO4)C(=O)NCc2ccncc2)O[C@@H]2O[C@]3(C)CC[C@H]4[C@H](C)CC[C@@H]1[C@@]24OO3 (stereo partly specified) |  |  | 11.3 days | 7
13 | C[C@H]1[C@@H](CC(O)(COCC#CCOCc2ccc(F)cc2)C[C@H]2O[C@@H]3O[C@]4(C)CC[C@H]5[C@H](C)CC[C@@H]([C@H]2C)[C@@]35OO4)O[C@@H]2O[C@]3(C)CC[C@H]4[C@H](C)CC[C@@H]1[C@@]24OO3 (stereo partly specified) | 6.3 | 88 |  | 
14 | CCN(CC)C(=O)OCC(C[C@H]1O[C@@H]2O[C@]3(C)CC[C@H]4[C@H](C)CC[C@@H]([C@H]1C)[C@@]24OO3)C[C@H]1O[C@@H]2O[C@]3(C)CC[C@H]4[C@H](C)CC[C@@H]([C@H]1C)[C@@]24OO3 (stereo partly specified) | 11.7 | 99.3 | >=30 day | 14
15 | C[C@H]1[C@@H](CC2(C[C@H]3O[C@@H]4O[C@]5(C)CC[C@H]6[C@H](C)CC[C@@H]([C@H]3C)[C@@]46OO5)COC3(CCOCC3)O2)O[C@@H]2O[C@]3(C)CC[C@H]4[C@H](C)CC[C@@H]1[C@@]24OO3 (stereo partly specified) | 9 | 99.5 | >=30 day | 15.7
16 | C[C@H]1[C@@H](CC2(C[C@H]3O[C@@H]4O[C@]5(C)CC[C@H]6[C@H](C)CC[C@@H]([C@H]3C)[C@@]46OO5)COC3(CCS(=O)(=O)CC3)O2)O[C@@H]2O[C@]3(C)CC[C@H]4[C@H](C)CC[C@@H]1[C@@]24OO3 |  |  | >=30 day | 8.3
17 | C[C@H]1[C@@H](CC(C[C@H]2O[C@@H]3O[C@]4(C)CC[C@H]5[C@H](C)CC[C@@H]([C@H]2C)[C@@]35OO4)C(=O)NCC2CCCCC2)O[C@@H]2O[C@]3(C)CC[C@H]4[C@H](C)CC[C@@H]1[C@@]24OO3 (stereo partly specified) |  |  | >=30 day | 7
18 | C[C@H]1[C@@H](CC(C[C@H]2O[C@@H]3O[C@]4(C)CC[C@H]5[C@H](C)CC[C@@H]([C@H]2C)[C@@]35OO4)C(=O)NCC(C)(C)C)O[C@@H]2O[C@]3(C)CC[C@H]4[C@H](C)CC[C@@H]1[C@@]24OO3 (stereo partly specified) |  |  | 27.7 days | 6
19 | Cc1ccc(CNC(=O)C(C[C@H]2O[C@@H]3O[C@]4(C)CC[C@H]5[C@H](C)CC[C@@H]([C@H]2C)[C@@]35OO4)C[C@H]2O[C@@H]3O[C@]4(C)CC[C@H]5[C@H](C)CC[C@@H]([C@H]2C)[C@@]35OO4)cc1 (stereo partly specified) | 10.3 | 99 |  | 
20 | Cc1noc(C(C[C@H]2O[C@@H]3O[C@]4(C)CC[C@H]5[C@H](C)CC[C@@H]([C@H]2C)[C@@]35OO4)C[C@H]2O[C@@H]3O[C@]4(C)CC[C@H]5[C@H](C)CC[C@@H]([C@H]2C)[C@@]35OO4)n1 (stereo partly specified) | 13.7 | 98.9 |  | 
21 | C[C@H]1[C@@H](CC2(C[C@H]3O[C@@H]4O[C@]5(C)CC[C@H]6[C@H](C)CC[C@@H]([C@H]3C)[C@@]46OO5)COC3(CCC(=O)CC3)O2)O[C@@H]2O[C@]3(C)CC[C@H]4[C@H](C)CC[C@@H]1[C@@]24OO3 (stereo partly specified) | 8.3 | 99.6 | >=30 day | 16.3
22 | CCOP(=S)(OCC)OCC(C[C@H]1O[C@@H]2O[C@]3(C)CC[C@H]4[C@H](C)CC[C@@H]([C@H]1C)[C@@]24OO3)C[C@H]1O[C@@H]2O[C@]3(C)CC[C@H]4[C@H](C)CC[C@@H]([C@H]1C)[C@@]24OO3 (stereo partly specified) |  |  | 24.7 days | 7.7
23 | CCOC(=O)N1CCC2(CC1)OCC(C[C@H]1O[C@@H]3O[C@]4(C)CC[C@H]5[C@H](C)CC[C@@H]([C@H]1C)[C@@]35OO4)(C[C@H]1O[C@@H]3O[C@]4(C)CC[C@H]5[C@H](C)CC[C@@H]([C@H]1C)[C@@]35OO4)O2 (stereo partly specified) | 8.7 | 99.6 | >=30 day | 14
24 | CNC(=O)N1CCC2(CC1)OCC(C[C@H]1O[C@@H]3O[C@]4(C)CC[C@H]5[C@H](C)CC[C@@H]([C@H]1C)[C@@]35OO4)(C[C@H]1O[C@@H]3O[C@]4(C)CC[C@H]5[C@H](C)CC[C@@H]([C@H]1C)[C@@]35OO4)O2 (stereo partly specified) |  |  | >=30 day | 13.3
